Test results as given in publication PMC5443258 (Cancer cell, 2017).
Where a SMILES comes first, the peptide text is derived from it. Where no end group is shown, it is not given here. [ ]: non-standard residue; d: D form.

Legend:
[1] = biological target: T1, ERG protein in VCaP cells (Homo sapiens, UniProt P11308); test: Cellular thermal shift assay; format: cell-based; conditions: 50°C, 3 hours treatment
T1 sequence (P11308 33-479 limits assumed): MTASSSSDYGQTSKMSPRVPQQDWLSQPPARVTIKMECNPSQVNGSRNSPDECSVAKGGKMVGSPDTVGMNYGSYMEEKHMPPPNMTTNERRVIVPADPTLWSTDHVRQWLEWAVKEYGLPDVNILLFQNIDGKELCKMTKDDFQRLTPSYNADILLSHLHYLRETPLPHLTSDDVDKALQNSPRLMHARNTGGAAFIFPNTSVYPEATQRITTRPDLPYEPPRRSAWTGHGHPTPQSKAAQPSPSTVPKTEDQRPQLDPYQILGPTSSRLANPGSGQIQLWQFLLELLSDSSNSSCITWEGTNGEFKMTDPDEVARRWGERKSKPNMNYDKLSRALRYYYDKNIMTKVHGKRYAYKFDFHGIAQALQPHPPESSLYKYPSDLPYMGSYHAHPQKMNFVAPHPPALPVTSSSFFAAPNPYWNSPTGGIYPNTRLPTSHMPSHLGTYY

[2] = biological target: T1, ERG protein in VCaP cells; format: cell-based
[3] = biological target: T2, ERG protein in RWPE1-ERG cells (Homo sapiens, UniProt P11308); test: Immunoblot of ERG protein in RWPE1-ERG cells; format: cell-based; conditions: even at 5 μM concentration
T2 sequence (P11308 33-479 limits assumed): T1 sequence (P11308 33-479 limits assumed)

[4] = biological target: T3, ERG protein in PC3-ERG cells (Homo sapiens, UniProt P11308); test: Immunoblot of ERG protein in PC3-ERG cells; format: cell-based; conditions: even at 5 μM concentration
T3 sequence (P11308 1-479): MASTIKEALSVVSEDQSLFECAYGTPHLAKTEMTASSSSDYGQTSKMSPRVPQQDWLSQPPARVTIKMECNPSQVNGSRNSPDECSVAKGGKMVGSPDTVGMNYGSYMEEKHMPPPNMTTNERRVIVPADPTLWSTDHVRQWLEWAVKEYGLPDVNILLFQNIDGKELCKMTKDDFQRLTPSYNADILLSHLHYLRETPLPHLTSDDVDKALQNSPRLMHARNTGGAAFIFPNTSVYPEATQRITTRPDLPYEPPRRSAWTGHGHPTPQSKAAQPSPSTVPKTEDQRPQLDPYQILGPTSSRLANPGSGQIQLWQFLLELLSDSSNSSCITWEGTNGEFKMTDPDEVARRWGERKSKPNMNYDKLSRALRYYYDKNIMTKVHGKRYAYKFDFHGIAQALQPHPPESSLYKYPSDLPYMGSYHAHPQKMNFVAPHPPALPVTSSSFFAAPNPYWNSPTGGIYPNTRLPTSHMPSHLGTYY

[5] = tested on: ERG recruitment to chromatin; test: ChIP and ChIP-seq in VCaP cells; format: cell-based
Method in brief: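 VCaP cells were exposed to 50 μM test compound or mutant control peptide for 12 h. Cells were cross-linked in 1% formaldehyde for 10 min, quenched with glycine, and sonicated to ~200 bp fragments. Chromatin from 5×10^6 cells was incubated with antibody overnight at 4°C, and crosslinks were reversed at 67°C for 4–5 h. ChIP-seq ERG signal was normalized and taken at summits of 4th-quartile peaks (mutant-control sample), ±400 bp.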

[6] = biological target: T4, ERG protein in HUVEC cells (Homo sapiens, UniProt P11308); test: Cellular thermal shift assay; format: cell-based
T4 sequence (P11308 1-479): T3 sequence (P11308 1-479)

ERG:DNA-PKcs interaction = biological target: T5, ERG:DNA-PKcs interaction (Homo sapiens, UniProt P11308); test: Co-immunoprecipitation from VCaP xenograft tumors after single dose; format: in vivo, mice; conditions: single 25 mg/kg dose IP, three and six hours post injection, co-IP immunoblot
T5 sequence (P11308 33-479 limits assumed): T1 sequence (P11308 33-479 limits assumed)

VCaP cells = tested on: VCaP cells; set-up: species or system chicken; conditions: in vivo, 25 mg/kg
VCaP xenografts = test: VCaP xenograft mouse model; format: in vivo, mice; conditions: 25 mg/kg, IP-Western blot, compared to mutant peptide
Method in brief: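 Mice carried VCaP xenografts staged for three weeks, with 10 per group. Test compound or mutant control peptide was given IP at 25 mg/kg daily. Tumors were collected 24 h after the final dose and lysed in MOPS pH 7.0 buffer with phosphatase and protease inhibitors. For IP-Western, 0.5–1.0 mg lysate was precleared, incubated with 2 μg anti-ERG at 4°C for 4 h, then with protein A/G beads overnight, and immunoblotted.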

ERG protein = biological target: T6, ERG protein (Homo sapiens, UniProt P11308); test: Biolayer interferometry
T6 sequence (P11308 1-479): T3 sequence (P11308 1-479)

ERG:AR interaction = biological target: T7, ERG:AR interaction (Homo sapiens, UniProt P11308); test: In vitro peptide competitive pull-down, ERG:AR; format: biochemical; conditions: cell-free, Halo-ERG and GST-AR, increasing peptide concentrations, immunoblot
T7 sequence (P11308 1-479): T3 sequence (P11308 1-479)

ERG:EBS DNA interaction = ERG:EBS DNA interaction (Homo sapiens, UniProt P11308)
ERG_Y373A = ERG_Y373A (Homo sapiens, UniProt P11308, Y373A); test: biochemical

With `CC(C)C[C@@H](NC(=O)[C@H]1CCCN1C(=O)[C@H]1CCCN1C(=O)[C@@H](Cc1ccc(O)cc1)NC(=O)[C@@H](CC(C)C)NC(=O)[C@@H](Cc1ccccc1)NC(=O)[C@H](N)[C@H](C)O)C(=O)O` [RI-EIP1] (H-[dT][dF][dL][dY][dP][dP][dL]-OH) the “solubility of ERG protein, isothermal dose-response” value [1] was “increased in a dose-dependent fashion”, the “ERG protein half-life in the presence of cycloheximide” value [2] was “significantly shortened” and the “effect on ERG protein in RWPE1-ERG cells” value [3] was “destabilized”. For the same molecule, the “effect on ERG protein in PC3-ERG cells” value [4] was “destabilized”, the “average ERG ChIP-seq signal for 4th quartile peaks” value ([5]; 50 μM, 12 hours, compared to mutant peptide) was “markedly reduced” and the “ERG and DNA-PKcs enrichment at ERG-regulated genomic loci (ChIP)” value ([5]; 12 hours treatment) was “inhibited”. The “thermal shift of soluble ERG protein in HUVEC cells (CETSA)” value [6] was “no clear thermal shift”, the “ERG:DNA-PKcs interaction in xenograft tumors” value (ERG:DNA-PKcs interaction) was “blocked” and the “ERG-mediated invasion in CAM” value (VCaP cells) was “blocked”. For the same molecule, the “ERG protein in VCaP xenograft tumors after 18 days treatment” value (VCaP xenografts) was “degradation of ERG protein” and the Kd (ERG protein) was 0.94 µM.
In the case of `CC(C)C[C@@H](NC(=O)[C@@H](CO)NC(=O)[C@@H](Cc1ccccc1)NC(=O)CNC(=O)[C@@H](CO)NC(=O)[C@@H](CC(C)C)NC(=O)[C@H]1CCCN1)C(=O)O` [RI-EIP2] (H-[dP][dL][dS]G[dF][dS][dL]-OH), the “effect on ERG protein in RWPE1-ERG cells” value [3] is reported as “destabilized”, the “effect on ERG protein in PC3-ERG cells” value [4] is reported as “destabilized” and the Kd (ERG protein) is reported as 1.28 µM.
LPPYLFT [EIP1] was tested, and the “disruption of direct ERG:AR interaction” value (ERG:AR interaction) was “disrupted”, the “disruption of ERG:EBS DNA interaction” value (ERG:EBS DNA interaction) was “effectively disrupted” and the Kd (ERG_Y373A) was greater than 100 µM. For the same molecule, the Kd (ERG protein) was 0.6 µM.
For LSFGSLP [EIP2], the “disruption of direct ERG:AR interaction” value (ERG:AR interaction) was “disrupted” and the Kd (ERG protein) was 1.8 µM.
